# Measured values as given in ChEMBL document CHEMBL1147403, “MexAB-OprM specific efflux pump inhibitors in Pseudomonas aeruginosa. Part 3: Optimization of potency in the pyridopyrimidine series through the application of a pharmacophore model” (2004).
# Assays:
# Assay type in all cases: functional
# Pseudomonas aeruginosa [1] = experiment: Minimum inhibitory concentration against Pseudomonas aeruginosa in presence of aztreonam substrate and with 0.125% human serum albumin, (100% growth inhibition)
# In short: (§1)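 Potentiation of aztreonam, a MexAB-OprM substrate, against P. aeruginosa PAM1723 (MexAB-OprM overexpressed; MexCD-OprJ and MexEF-OprN genetically disrupted). Run without HSA and with 0.125% human serum albumin. Value is the inhibitor concentration (µg/mL) giving 8-fold potentiation (MPC8).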
# Pseudomonas aeruginosa [2] = experiment: Minimum inhibitory concentration against Pseudomonas aeruginosa in presence of aztreonam substrate and with out human serum albumin, (100% growth inhibition); in short: as §1
# Pseudomonas aeruginosa [3] = experiment: Intrinsic antibacterial activity against Pseudomonas aeruginosa
# In short: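 Tested alone for antibacterial activity against P. aeruginosa PAM1723, a strain that overexpresses the MexAB-OprM pump and has MexCD-OprJ and MexEF-OprN genetically disrupted; MIC in µg/mL.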
# Pseudomonas aeruginosa [4] = experiment: Minimum inhibitory concentration Pseudomonas aeruginosa in presence of LVFX substrate, (100% growth inhibition)
# In short: (§2)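 Potentiation of levofloxacin (LVFX), a MexAB-OprM substrate, against P. aeruginosa PAM1723 (MexAB-OprM overexpressed; MexCD-OprJ and MexEF-OprN genetically disrupted). Value is the inhibitor concentration (µg/mL) giving 4-fold (MPC4) or 8-fold (MPC8) potentiation.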
# Rattus norvegicus = species: Rattus norvegicus; experiment: Serum protein binding of compound was evaluated using rat serum
# Pseudomonas aeruginosa [5] = experiment: Minimum inhibitory concentration against Pseudomonas aeruginosa in presence of LVFX substrate, (100% growth inhibition); in short: as §2
Structure (SMILES),MPC8 (Pseudomonas aeruginosa [1]) [µg/mL],MPC8 (Pseudomonas aeruginosa [2]) [µg/mL],MIC (Pseudomonas aeruginosa [3]) [mg/L],MPC4 (Pseudomonas aeruginosa [4]) [µg/mL],Binding (Rattus norvegicus) [%],MPC8 (Pseudomonas aeruginosa [5]) [µg/mL]
CC(C)c1csc(CCc2ccn3c(=O)c(/C=C/C(=O)O)c(N4CCN(C)CC4)nc3c2)n1,32,16,> 320,8,67.8,32
CC(C)c1csc(CCc2ccn3c(=O)c(/C=C/c4nn[nH]n4)c(N4CCCC(O)C4)nc3c2)n1 (stereo not given),4,4,> 320,0.5,,4
CC(C)c1csc(CCc2ccn3c(=O)c(/C=C/C(=O)O)c(N4CCCN(C)CC4)nc3c2)n1,128,128,> 320,8,,128
CC(C)c1csc(CCc2ccn3c(=O)c(-c4nnn[nH]4)cnc3c2)n1,16,16,> 320,>16,81.5,>16
CC(C)Nc1nc2cc(CCc3nc(C(C)C)cs3)ccn2c(=O)c1/C=C/C(=O)O,64,64,> 320,8,82.1,64
CC(C)c1csc(/C=C/c2cccc(NC(=O)Cc3ccccc3C(=O)O)c2)n1,16,2,> 320,1,>98,2
CC(C)c1csc(CCc2ccn3c(=O)c(/C=C/C(=O)O)c(N4CCCC(N(C)C)C4)nc3c2)n1 (stereo not given),128,>128,> 320,8,,128
CC(C)c1csc(CCc2ccn3c(=O)c(CCC(=O)O)c(N4CCCC(O)C4)nc3c2)n1 (stereo not given),,>128,> 320,32,,>128
CC(C)c1csc(CCc2ccn3c(=O)c(/C=C/C(=O)O)c(NCCc4ccncc4)nc3c2)n1,32,16,> 320,8,,64
CC(C)c1csc(CCc2ccn3c(=O)c(/C=C/C(=O)O)c(N4CCC(OC(N)=O)CC4)nc3c2)n1,16,16,> 320,2,,16
CC(C)c1csc(CCc2ccn3c(=O)c(/C=C/C(=O)O)c(N4CCC(O)C4)nc3c2)n1 (stereo not given),32,32,> 320,4,,32
CC(C)c1csc(CCc2ccn3c(=O)c(/C=C/C(=O)O)c(N4CCCC4)nc3c2)n1,8,8,> 320,2,,8
CC(C)c1csc(CCc2ccn3c(=O)c(/C=C/C(=O)O)c(N4CCC(O)CC4)nc3c2)n1,16,16,> 320,1,,8
CC(C)c1csc(CCc2ccn3c(=O)c(/C=C/C(=O)O)c(N4CCCC(OC(N)=O)C4)nc3c2)n1 (stereo not given),16,32,> 320,1,91.2,8
CC(C)c1csc(CCc2ccn3c(=O)c(/C=C/C(=O)O)c(N4CCCC(O)C4)nc3c2)n1 (stereo not given),16,8,> 320,0.5,82.1,8
"CC(C)c1csc(CCc2ccn3c(=O)c(/C=C/C(=O)O)c(N[C@H](CO)[C@@H](O)c4ccccc4)nc3c2)n1 (single isomer, unassigned)",64,64,> 320,8,,64
